Results taken from ChEMBL document CHEMBL1914326, “Synthesis and anticonvulsant properties of new acetamide derivatives of phthalimide, and its saturated cyclohexane and norbornene analogs” (Eur J Med Chem, 2011).
Calls of active or inactive are those of the source. The rule behind the calls is not given here.

Key:
Mus musculus [1] = assay: Anticonvulsant activity in ip dosed CF1 albino mouse assessed as protection against subcutaneous pentylenetetrazole-induced after 4 hrs; assay type: functional; conditions: read-out: MED
Procedure, shortened: (§1)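 Male CF-1 mice in groups of eight were dosed i.p. at 30, 100 or 300 mg/kg in 0.5% methylcellulose/water. At 0.5 and 4 h, pentylenetetrazole 85 mg/kg (CD97 dose) was given s.c. This dose produces clonic seizures lasting at least 5 s. The minimum protective dose was recorded, with a top dose of 300 mg/kg.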

Mus musculus [2] = assay: Anticonvulsant activity in ip dosed CF1 albino mouse assessed as protection against maximal electroshock after 4 hrs; assay type: functional; conditions: read-out: MED
Procedure, shortened: (§2)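 Male albino CF-1 mice in groups of eight received i.p. doses of 30, 100 and 300 mg/kg, suspended in 0.5% methylcellulose/water. Maximal electroshock seizures were tested at 0.5 and 4 h, with one additional 0.25 h reading at 100 mg/kg. The minimum dose giving protection was recorded. A dash means no activity at 300 mg/kg.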

Mus musculus [3] = assay: Neurotoxicity in ip dosed CF1 albino mouse assessed as minimum dose required to cause motor impairment after 4 hrs by rotarod test; assay type: toxicity, organism-based; conditions: in vivo
Procedure, shortened: (§3)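 Acute neurotoxicity was scored on the minimal motor impairment rotorod test in male CF-1 mice. Animals in groups of eight were dosed i.p. at 30, 100 or 300 mg/kg in 0.5% methylcellulose/water and examined at 0.5 and 4 h. Untreated controls keep their balance on the rod for a prolonged time. The minimum dose causing impairment was recorded.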

Mus musculus [4] = assay: Anticonvulsant activity in ip dosed CF1 albino mouse assessed as protection against maximal electroshock after 0.5 hrs; assay type: functional; conditions: read-out: MED; procedure, shortened: as §2
Mus musculus [5] = assay: Anticonvulsant activity in ip dosed CF1 albino mouse assessed as protection against subcutaneous pentylenetetrazole-induced after 0.5 hrs; assay type: functional; conditions: read-out: MED; procedure, shortened: as §1
Mus musculus [6] = assay: Neurotoxicity in ip dosed CF1 albino mouse assessed as minimum dose required to cause motor impairment after 0.5 hrs by rotarod test; assay type: toxicity, organism-based; conditions: in vivo; procedure, shortened: as §3
Rattus norvegicus [7] = assay: Anticonvulsant activity in po dosed rat assessed as protection against maximal electroshock; assay type: functional
Mus musculus [8] = assay: Anticonvulsant activity in CF1 albino mouse assessed as protection against subcutaneous pentylenetetrazole-induced seizures at 300 mg/kg, ip after 0.5 hrs; assay type: functional, organism-based; design: dose 300 mg/kg; procedure, shortened: as §1
Mus musculus [9] = assay: Anticonvulsant activity in CF1 albino mouse assessed as protection against maximal electroshock at 300 mg/kg, ip after 4 hrs; assay type: functional, organism-based; design: dose 300 mg/kg; procedure, shortened: as §2
Mus musculus [10] = assay: Anticonvulsant activity in CF1 albino mouse assessed as protection against subcutaneous pentylenetetrazole-induced seizures at 300 mg/kg, ip after 4 hrs; assay type: functional, organism-based; design: dose 300 mg/kg; procedure, shortened: as §1
Mus musculus [11] = assay: Neurotoxicity in CF1 albino mouse assessed as motor impairment at 300 mg/kg, ip after 4 hrs by rotarod test; assay type: toxicity, organism-based; design: dose 300 mg/kg, route intraperitoneal; conditions: in vivo; procedure, shortened: as §3
Mus musculus [12] = assay: Anticonvulsant activity in CF1 albino mouse assessed as protection against maximal electroshock at 300 mg/kg, ip after 0.5 hrs; assay type: functional, organism-based; design: dose 300 mg/kg; procedure, shortened: as §2
Mus musculus [13] = assay: Neurotoxicity in CF1 albino mouse assessed as motor impairment at 300 mg/kg, ip after 0.5 hrs by rotarod test; assay type: toxicity, organism-based; design: dose 300 mg/kg, route intraperitoneal; conditions: in vivo; procedure, shortened: as §3
Rattus norvegicus [14] = assay: Anticonvulsant activity in Sprague-Dawley albino rat assessed as protection against maximal electroshock at 30 mg/kg, po after 1 hr; assay type: functional
Procedure, shortened: (§4)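 Male Sprague-Dawley rats in groups of four received 30 mg/kg p.o. as a suspension in 0.5% methylcellulose/water. Maximal electroshock seizure protection was scored at 0.25, 0.5, 1, 2 and 4 h and reported as rats protected/rats tested.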

Rattus norvegicus [15] = assay: Anticonvulsant activity in Sprague-Dawley albino rat assessed as protection against maximal electroshock at 30 mg/kg, po after 2 hrs; assay type: functional; procedure, shortened: as §4
Rattus norvegicus [16] = assay: Anticonvulsant activity in Sprague-Dawley albino rat assessed as protection against maximal electroshock at 30 mg/kg, po after 4 hrs; assay type: functional; procedure, shortened: as §4
Rattus norvegicus [17] = assay: Anticonvulsant activity in Sprague-Dawley albino rat assessed as protection against maximal electroshock at 30 mg/kg, po after 0.5 hrs; assay type: functional; procedure, shortened: as §4
Rattus norvegicus [18] = assay: Neurotoxicity in Sprague-Dawley albino rat assessed as motor impairment at 30 mg/kg, po by rotarod test; assay type: toxicity, organism-based; design: dose 30 mg/kg, route oral; conditions: in vivo
Procedure, shortened: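 Male Sprague-Dawley rats in groups of four were given 30 mg/kg orally in 0.5% methylcellulose/water. Motor impairment was then assessed on the standardized minimal motor impairment rotorod test.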

Rattus norvegicus [19] = assay: Anticonvulsant activity in Sprague-Dawley albino rat assessed as protection against maximal electroshock at 30 mg/kg, po after 0.25 hrs; assay type: functional; procedure, shortened: as §4
Mus musculus [20] = assay: Neurotoxicity in CF1 albino mouse assessed as unable to grasp rotarod at 300 mg/kg, ip after 4 hrs by rotarod test; assay type: toxicity, organism-based; design: dose 300 mg/kg, route intraperitoneal; conditions: in vivo; procedure, shortened: as §3

SMILES	minimal effective dose (Mus musculus [4])	Activity (Mus musculus [8])	Activity (Mus musculus [9])	Activity (Mus musculus [10])	Activity (Mus musculus [11])	Activity (Mus musculus [12])	Activity (Mus musculus [13])	also measured
NC(=O)N1c2ccccc2C=Cc2ccccc21 [CARBAMAZEPINE]	30 mg/kg	–	–	–	–	–	–	minimal effective dose (Mus musculus [1]): 300 mg/kg; minimal effective dose (Mus musculus [2]): 100 mg/kg; MTC (Mus musculus [3]): 300 mg/kg; minimal effective dose (Mus musculus [5]): 100 mg/kg; MTC (Mus musculus [6]): 100 mg/kg
Nc1ccc(N2C(=O)c3ccccc3C2=O)c(Cl)c1	–	–	–	–	–	–	–	ED50 (Rattus norvegicus [7]): 5.7 mg/kg
O=C(CN1C(=O)C2CCCCC2C1=O)N1CCN(Cc2ccccc2)CC1 (stereo not given)	–	inactive	inactive	inactive	Non-toxic	inactive	–	MTC (Mus musculus [6]): 300 mg/kg
O=C(CN1C(=O)c2ccccc2C1=O)N1CCN(c2cccc(Cl)c2Cl)CC1	–	inactive	–	inactive	Non-toxic	inactive	Non-toxic	minimal effective dose (Mus musculus [2]): 100 mg/kg
O=C(CN1C(=O)C2CCCCC2C1=O)N1CCN(CCO)CC1 (stereo not given)	–	inactive	inactive	inactive	Non-toxic	inactive	Non-toxic	–
O=C(CN1C(=O)C2CCCCC2C1=O)N1CCN(c2cccc(Cl)c2)CC1 (stereo not given)	–	inactive	inactive	inactive	Non-toxic	inactive	Non-toxic	–
O=C(CN1C(=O)C2C3C=CC(C3)C2C1=O)N1CCN(c2ccccc2)CC1 (stereo not given)	–	inactive	inactive	inactive	Non-toxic	inactive	Non-toxic	–
O=C(CN1C(=O)C2C3C=CC(C3)C2C1=O)N1CCN(c2cccc(Cl)c2)CC1 (stereo not given)	–	inactive	inactive	inactive	Non-toxic	inactive	Non-toxic	–
CCC1(C)CC(=O)NC1=O (stereo not given) [ETHOSUXIMIDE]	–	–	inactive	–	Non-toxic	inactive	Non-toxic	minimal effective dose (Mus musculus [1]): 300 mg/kg; minimal effective dose (Mus musculus [5]): 100 mg/kg
O=C(CN1C(=O)c2ccccc2C1=O)N1CCN(CCO)CC1	–	inactive	inactive	inactive	Non-toxic	inactive	Non-toxic	–
O=C(CN1C(=O)c2ccccc2C1=O)N1CCN(c2ccc(Cl)cc2)CC1	100 mg/kg	inactive	–	inactive	Non-toxic	–	Non-toxic	Activity (Rattus norvegicus [14]): 0%; Activity (Rattus norvegicus [15]): 0%; Activity (Rattus norvegicus [16]): 50%; Activity (Rattus norvegicus [17]): 0%; minimal effective dose (Mus musculus [2]): 100 mg/kg; Activity (Rattus norvegicus [18]): Non-toxic; Activity (Rattus norvegicus [19]): 0%
O=C(CN1C(=O)c2ccccc2C1=O)N1CCN(c2ccccc2F)CC1	300 mg/kg	–	inactive	inactive	Non-toxic	–	Non-toxic	minimal effective dose (Mus musculus [5]): 300 mg/kg
O=C1CC2(CCc3ccccc3C2)C(=O)N1CN1CCN(c2cccc(C(F)(F)F)c2)CC1 (stereo not given)	–	–	–	–	–	–	–	ED50 (Rattus norvegicus [7]): 9 mg/kg
O=C(CN1C(=O)c2ccccc2C1=O)N1CCN(c2cccc(C(F)(F)F)c2)CC1	–	inactive	–	inactive	Non-toxic	inactive	Non-toxic	minimal effective dose (Mus musculus [2]): 100 mg/kg
O=C(CN1C(=O)C2CCCCC2C1=O)N1CCN(c2cccc(C(F)(F)F)c2)CC1 (stereo not given)	100 mg/kg	inactive	inactive	inactive	Non-toxic	–	Non-toxic	–
O=C(CN1C(=O)c2ccccc2C1=O)N1CCN(c2ccccc2Cl)CC1	100 mg/kg	inactive	inactive	inactive	Non-toxic	–	Non-toxic	–
O=C(CN1C(=O)C2CCCCC2C1=O)N1CCN(c2ccccc2)CC1 (stereo not given)	300 mg/kg	inactive	inactive	inactive	Non-toxic	–	Non-toxic	–
O=C(CN1C(=O)c2ccccc2C1=O)N1CCN(c2cccc(Cl)c2)CC1	–	inactive	inactive	inactive	Non-toxic	inactive	Non-toxic	–
O=C(CN1C(=O)C2C3C=CC(C3)C2C1=O)N1CCN(c2ccccc2F)CC1 (stereo not given)	–	inactive	inactive	inactive	Non-toxic	inactive	Non-toxic	–
O=C(CN1C(=O)c2ccccc2C1=O)N1CCN(Cc2ccccc2)CC1	–	inactive	inactive	inactive	Non-toxic	inactive	Non-toxic	–
O=C1NC(=O)C(c2ccccc2)(c2ccccc2)N1 [PHENYTOIN]	30 mg/kg	inactive	–	inactive	–	–	–	Activity (Rattus norvegicus [14]): 75%; Activity (Rattus norvegicus [15]): 75%; Activity (Rattus norvegicus [16]): 75%; Activity (Rattus norvegicus [17]): 100%; minimal effective dose (Mus musculus [2]): 30 mg/kg; MTC (Mus musculus [3]): 100 mg/kg; Activity (Rattus norvegicus [18]): Non-toxic; Activity (Rattus norvegicus [19]): 25%; MTC (Mus musculus [6]): 100 mg/kg
O=C(CN1C(=O)c2ccccc2C1=O)N1CCN(c2ccc(F)cc2)CC1	30 mg/kg	–	–	–	–	–	–	minimal effective dose (Mus musculus [1]): 300 mg/kg; Activity (Rattus norvegicus [14]): 50%; Activity (Rattus norvegicus [15]): 100%; Activity (Rattus norvegicus [16]): 100%; Activity (Rattus norvegicus [17]): 50%; minimal effective dose (Mus musculus [2]): 100 mg/kg; MTC (Mus musculus [3]): 300 mg/kg; Activity (Rattus norvegicus [18]): Non-toxic; Activity (Rattus norvegicus [19]): 25%; minimal effective dose (Mus musculus [5]): 300 mg/kg; MTC (Mus musculus [6]): 300 mg/kg
O=C(CN1C(=O)C2CCCCC2C1=O)N1CCOCC1 (stereo not given)	–	inactive	inactive	–	Non-toxic	inactive	–	minimal effective dose (Mus musculus [1]): 300 mg/kg; MTC (Mus musculus [6]): 300 mg/kg
O=C(CN1C(=O)C2C3C=CC(C3)C2C1=O)N1CCN(Cc2ccccc2)CC1 (stereo not given)	–	inactive	inactive	inactive	Non-toxic	inactive	Non-toxic	–
O=C(CN1C(=O)c2ccccc2C1=O)N1CCN(c2ccccc2)CC1	100 mg/kg	inactive	inactive	inactive	Non-toxic	–	Non-toxic	–
O=C(CN1C(=O)C2CCCCC2C1=O)N1CCN(c2ccc(Cl)cc2)CC1 (stereo not given)	–	inactive	–	inactive	Non-toxic	inactive	Non-toxic	minimal effective dose (Mus musculus [2]): 300 mg/kg
O=C(CN1C(=O)C2C3C=CC(C3)C2C1=O)N1CCN(c2ccc(F)cc2)CC1 (stereo not given)	100 mg/kg	inactive	–	inactive	–	–	–	minimal effective dose (Mus musculus [2]): 100 mg/kg; Activity (Mus musculus [20]): Toxic; MTC (Mus musculus [6]): 300 mg/kg
